Measurements published in ChEMBL document CHEMBL2151023, “2-Alkynoic fatty acids inhibit topoisomerase IB from Leishmania donovani” (Bioorg Med Chem Lett, 2012).
Activity calls are given as the source filed them. The calls are words filed in the database; no cut-off is given here.

What was measured:
[1] = system: L6; experiment: Cytotoxicity against rat L6 cells; type: cell-based
[2] = system: Trypanosoma brucei rhodesiense; experiment: Antiprotozoal activity against Trypanosoma brucei rhodesiense bloodstream forms; type: functional, organism-based
[3] = system: Trypanosoma cruzi; experiment: Antiprotozoal activity against intracellular Trypanosoma cruzi amastigotes in rat L6 cells; type: functional, organism-based
[4] = system: Leishmania donovani; experiment: Antiprotozoal activity against Leishmania donovani axenic amastigotes; type: functional, organism-based
[5] = system: Leishmania infantum; experiment: Induction of apoptosis in Leishmania infantum promastigotes at 400 uM after 24 hrs by AnnexinV-FITC/propidium iodide based FACS flow cytometry; type: functional
How it was run: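 L. infantum promastigotes exposed to 400 μM for 24 h, harvested, washed twice in PBS, resuspended at 1×10^6 cells/ml, stained with annexin V-FITC plus propidium iodide for 15 min at room temperature in the dark. Flow cytometry on at least 10,000 gated cells, read as percent of cells per quadrant. Untreated and H2O2-treated cells serve as controls. Representative of three independent trials.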

[6] = Inhibition of human topoisomerase 1B-mediated relaxation of supercoiled pSK DNA after 30 mins by ethidium bromide staining based agarose gel electrophoresis
How it was run: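 Plasmid DNA relaxation assay with the enzyme over 30 min at 37 °C, acid at 3.125–100 μM. Reactions stopped with 1% SDS plus proteinase K. Products resolved on agarose and stained with ethidium bromide, scoring supercoiled, nicked and relaxed topoisomer bands.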

[7] = Cytotoxicity against BALB/C mouse macrophages; type: cell-based; conditions: Macrophage
[8] = target: T1, DNA topoisomerase type IB small subunit (Leishmania major) (UniProt Q95Z89); experiment: Inhibition of Leishmania donovani topoisomerase 1B-mediated relaxation of supercoiled pSK DNA at 100 uM after 4 mins by ethidium bromide staining based agarose gel electrophoresis
T1 sequence (whole entry): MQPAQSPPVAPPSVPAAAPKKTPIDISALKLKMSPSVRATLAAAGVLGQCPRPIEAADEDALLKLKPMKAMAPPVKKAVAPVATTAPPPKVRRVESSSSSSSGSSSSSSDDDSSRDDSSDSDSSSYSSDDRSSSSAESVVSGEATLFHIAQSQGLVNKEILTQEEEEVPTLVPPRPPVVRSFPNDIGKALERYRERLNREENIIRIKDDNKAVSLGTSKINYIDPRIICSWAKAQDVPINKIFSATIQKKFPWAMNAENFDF
How it was run: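 Stopped with 1% SDS, then digested 1 h at 37°C with 1 mg/ml proteinase K. Extracted with phenol-chloroform and run on 1% agarose containing 40 µg/ml ethidium bromide.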

[9] = target: T1, DNA topoisomerase type IB small subunit (Leishmania major); experiment: Inhibition of Leishmania donovani topoisomerase 1B-mediated relaxation of supercoiled pSK DNA at 100 uM preincubated for 15 mins by ethidium bromide staining based agarose gel electrophoresis
How it was run: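 LdTopIB pre-incubated 15 min at 4 °C with 100 µM compound, or with DMSO as control. […] Samples stopped with SDS, digested with proteinase K, phenol-chloroform extracted and resolved on ethidium bromide agarose gel.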

## CCCCCCCCCCCCCCCC(=O)O [PALMITIC ACID]
[1]
  IC50: 209 µM

## CCCCCCCCCCCCCCCC#CC(=O)O
[2]
  IC50: 64.5 µM
[3]
  IC50: 48.1 µM
[4]
  IC50: 11 µM
[1]
  IC50: 20 µM
[5]
  Activity: 1.98%
[6]
  EC50: 51.9 µM
[7]
  IC50: > 100 µM

## CC[C@@]1(O)C(=O)OCc2c1cc1n(c2=O)Cc2cc3ccccc3nc2-1 [CAMPTOTHECIN]
[6]
  EC50: 2 µM
[7]
  IC50: 0.62 µM
[8]
  inhibition: inactive
[9]
  inhibition: Active

## COc1cc([C@@H]2c3cc4c(cc3[C@H](O)[C@H]3COC(=O)[C@H]23)OCO4)cc(OC)c1OC [PODOFILOX]
[1]
  IC50: 0.02 µM

## CCCCCCCCCCCCCCCCOP(=O)([O-])OCC[N+](C)(C)C [MILTEFOSINE]
[4]
  IC50: 0.49 µM

## CCCCCCCCCCCC#CC(=O)O
[2]
  IC50: 255 µM
[3]
  IC50: 62.4 µM
[4]
  IC50: 24.7 µM
[1]
  IC50: 40.9 µM
[5]
  Activity: 1.75%
[6]
  EC50: > 100 µM
[7]
  IC50: > 100 µM

## O=C(Cn1ccnc1[N+](=O)[O-])NCc1ccccc1 [BENZNIDAZOLE]
[3]
  IC50: 1.47 µM
